pIC50: −log10 of the molar value. Records with an inconclusive call do not appear. Active and inactive are the calls of the source.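 The calls were made as follows: active = inhibition of 30% or more at any tested concentration; inactive = the rest, inconclusive results apart.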

The target in the first test is M1-family alanyl aminopeptidase (Plasmodium falciparum 3D7). As to the kind of experiment: malaria M1 alanyl aminopeptidase inhibitors – biochemical, QFRET, H-Leu-NHMec substrate, set 2, selectivity assay for PfM17LAP inhibitor project, dose response (AID 602223). As to conditions: recombinant PfM1AAP, H-Leu-NHMec fluorogenic cleavage. The essentials:
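System: recombinant protease; also added: 0.1 mM fluorogenic substrate; doses: concentration series from 100 µM down to 0.2 µM; incubation: 90 min, room temperature; detection: fluorescence of liberated NHMec, excitation 370 nm, emission 460 nm; repeats: triplicate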
As for `O=C(Cc1ccc(Oc2ccccc2)cc1)NO`, the pIC50 is 5.26.

With `CCCCOc1ccc(C(=O)NO)cc1`, the pIC50 is 4.00.

As for `COc1ccc(CCCC(=O)NO)cc1`, the pIC50 is 4.02.

For `CC(C)COc1ccc(CC(=O)NO)cc1`, the pIC50 is 4.63.

With `Cc1ccc(CC(=O)NO)cc1`, the pIC50 is 5.24.

Regarding `CCCCc1ccc(CC(=O)NO)cc1`, the pIC50 is 5.59.

Turning to `COc1ccc(CC(=O)NO)cc1`, the pIC50 was 5.34.

Consider `O=C(Cc1ccc2c(c1)CCCC2)NO`, for which the negative-log IC50 (pIC50) was 5.85.

For `CCCCCCCCCC(=O)NO`, the negative logarithm of the IC50 (pIC50) was 4.87.

Turning to `O=C(Cc1ccc(OCc2ccccc2)cc1)NO`, the pIC50 is 5.54.

As to `CCCCOc1ccc(CC(=O)NO)cc1`, the pIC50 is 4.85.

Turning to `CCOc1ccc(CC(=O)NO)cc1`, the pIC50 was 5.15.

Still in this test, the particulars now being: recombinant PfM1AAP, H-Leu-NHMec fluorogenic cleavage; at 100 µM (top of the series).
Turning to `COC(=O)Cc1ccc(OCCN(C)C)cc1`, the inhibition result is “inactive”.

With `CCCCOc1ccc(CC(=O)O)cc1`, the inhibition result was “inactive”.

For `CCCCOc1ccc(CC(=O)N(C)O)cc1`, the inhibition result was “inactive”.

Consider `CC(C)(C(=O)NO)c1ccccc1`, for which the inhibition result is “inactive”.

With `CCCCOc1ccc(CNc2c(N(O)Cc3ccccc3)c(=O)c2=O)cc1`, the inhibition result was “inactive”.

Consider `CN(O)C(=O)Cc1ccc(OCc2ccccc2)cc1`, for which the inhibition result is “inactive”.

In the case of `CCCOc1ccc(CC(=O)OC)cc1`, the inhibition entry was “inactive”.

As for `CCCCOc1ccc(CNc2c(N(C)O)c(=O)c2=O)cc1`, the inhibition entry was “inactive”.

The pIC50 is the IC50 on a negative log10 scale, so that one unit is a factor of ten.

These data come from PubChem BioAssay AID602223 (Southern Research Specialized Biocontainment Screening …, 2012).
